ChEMBL document CHEMBL2163334, “Discovery of highly potent and selective pan-Aurora kinase inhibitors with enhanced in vivo antitumor therapeutic index” (J Med Chem, 2012)
Calls of active or inactive are those of the source. The calls are words filed in the database; no cut-off is given here.

How the values were obtained:
[1] = Protein binding in plasma; type: ADME, cell-free; conditions: read-out: PPB
Aurora kinase A = target: T1, Aurora kinase A (Homo sapiens, UniProt O14965); experiment: Binding affinity to Aurora kinase A catalytic domain by competition binding assay
T1 sequence (O14965 whole entry): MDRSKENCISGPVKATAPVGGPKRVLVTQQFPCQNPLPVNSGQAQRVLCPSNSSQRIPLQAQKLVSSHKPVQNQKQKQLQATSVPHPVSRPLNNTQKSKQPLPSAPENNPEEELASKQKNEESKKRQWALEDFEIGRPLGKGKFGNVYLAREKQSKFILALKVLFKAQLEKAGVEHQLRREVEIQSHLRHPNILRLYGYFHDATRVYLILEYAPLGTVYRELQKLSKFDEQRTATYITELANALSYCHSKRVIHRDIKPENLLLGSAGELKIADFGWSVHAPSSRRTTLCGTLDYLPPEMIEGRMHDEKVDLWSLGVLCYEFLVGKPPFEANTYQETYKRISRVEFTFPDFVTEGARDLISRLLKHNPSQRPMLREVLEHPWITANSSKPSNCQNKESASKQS

Aurora kinase B [2] = target: T2, Aurora kinase B (Homo sapiens, UniProt Q96GD4); experiment: Inhibition of Aurora kinase B-mediated histone H3 Ser10 phosphorylation in human HCT116 cells after 2 hrs by sandwich ELISA; type: cell-based, HCT-116
Summary of the method: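 HCT-116 cells seeded 4 × 10⁴/well, 4-6 h at 37 °C, then arrested overnight (16-18 h) with nocodazole at 66 ng/mL final. Treated 2 h with nine-point 3-fold dilutions in DMSO; lysed with phosphatase inhibitor, phospho-H3 (Ser10) sandwich ELISA read at 450 nm. IC50 = 50% inhibition of phosphorylation; duplicate runs averaged.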

HCT-116 [3] = experiment: Antiproliferative activity against human HCT116 cells after 72 hrs by BrdU-based ELISA; type: functional, cell-based; conditions: HCT-116, 72 h
Summary of the method: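 HCT-116 cells in McCoy's 5A with 10% FBS and pen/strep, seeded 800 cells/well, left overnight at 37 °C, 5% CO2. Nine-point 3-fold serial dilutions in DMSO added for 72 h; BrdU colorimetric ELISA read at 450 and 690 nm. IC50 is the concentration halving proliferation; duplicate runs averaged.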

[4] = Clearance in Sprague-Dawley rat at 1 mg/kg, iv administered using PEG400/water as vehicle; type: ADME, organism-based; set-up: dose 1 mg/kg, route intravenous; conditions: in vivo
Summary of the method: (§1)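 SD rats fasted overnight, given 1 mg/kg iv in PEG400/water (3:1, v/v); three per arm. Blood into K3 EDTA at 5, 15, 30 min, 1, 2, 4, 6, 24 h, spun at 4 °C; plasma extracted with six volumes acetonitrile plus internal standard and quantified by LC-MS/MS (C8 column, formic acid/ACN gradient).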

[5] = Clearance in athymic Nu/Nu rat at 5 mg/kg, iv administered using TPPW as vehicle; type: ADME, organism-based; set-up: dose 5 mg/kg, route intravenous; conditions: in vivo
Summary of the method: (§2)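 Plasma from K3 EDTA blood at 5, 15, 30 min, 1, 2, 4, 6, 24 h; acetonitrile extraction with internal standard, LC-MS/MS on C8 column, 5-95% ACN gradient with 0.05% formic acid.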

[6] = Clearance in athymic Nu/Nu rat at 50 mg/kg, iv administered using TPPW as vehicle; type: ADME, organism-based; set-up: dose 50 mg/kg, route intravenous; conditions: in vivo; summary of the method: as §2
[7] = Volume of distribution in Sprague-Dawley rat at 1 mg/kg, iv administered using PEG400/water as vehicle; type: ADME, organism-based; set-up: dose 1 mg/kg, route intravenous; conditions: in vivo; summary of the method: as §1
[8] = Volume of distribution in Nu/Nu rat at 5 mg/kg, iv administered using TPPW as vehicle; type: ADME, organism-based; set-up: dose 5 mg/kg, route intravenous; conditions: in vivo; summary of the method: as §2
[9] = Volume of distribution in Nu/Nu rat at 15 mg/kg, iv administered using TPPW as vehicle; type: ADME, organism-based; set-up: dose 15 mg/kg, route intravenous; conditions: in vivo; summary of the method: as §2
[10] = AUC (0 to infinity) in Sprague-Dawley rat at 1 mg/kg, iv administered using PEG400/water as vehicle; type: ADME, organism-based; set-up: time infinity, dose 1 mg/kg, route intravenous; conditions: plasma; summary of the method: as §1
[11] = AUC (0 to infinity) in Nu/Nu rat at 15 mg/kg, iv administered using TPPW as vehicle; type: ADME, organism-based; set-up: dose 15 mg/kg, route intravenous, time infinity; conditions: plasma; summary of the method: as §2
[12] = AUC (0 to infinity) in Nu/Nu rat at 50 mg/kg, iv administered using TPPW as vehicle; type: ADME, organism-based; set-up: time infinity, dose 50 mg/kg, route intravenous; conditions: plasma; summary of the method: as §2
[13] = Half life in Sprague-Dawley rat at 1 mg/kg, iv administered using PEG400/water as vehicle; type: ADME, organism-based; set-up: dose 1 mg/kg, route intravenous; conditions: in vivo; summary of the method: as §1
[14] = Half life in Nu/Nu rat at 5 mg/kg, iv administered using TPPW as vehicle; type: ADME, organism-based; set-up: dose 5 mg/kg, route intravenous; conditions: in vivo; summary of the method: as §2
[15] = Half life in Nu/Nu rat at 15 mg/kg, iv administered using TPPW as vehicle; type: ADME, organism-based; set-up: dose 15 mg/kg, route intravenous; conditions: in vivo; summary of the method: as §2
Aurora kinase B [16] = target: T2, Aurora kinase B; experiment: Inhibition of Aurora kinase B in human HCT116 cells assessed as induction of 8N polyploidy; type: cell-based; conditions: HCT-116
HCT-116 [17] = experiment: Antitumor activity against human HCT116 cells xenografted in iv dosed athymic nude rat assessed as tumor growth inhibition administered every other day from day 10 post tumor-injection for 3 weeks relative to vehicle treated control; type: functional, organism-based
Summary of the method: (§3)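 Subcutaneous flank HCT-116 xenografts in nude rats; at Day 1 groups of 10 with mean tumor 301-306 mm³. Tail-vein iv in TPPW (2% Tween-80, 5% propylene glycol, 10% PG-400, 83% water) at 10 mL/kg, weight-adjusted: days 1,3,5,8,10,12,15,17,19 or days 1-4, 8-11, 15-18. Irinotecan control 100 mg/kg ip weekly ×3.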

HCT-116 [18] = experiment: Antitumor activity against human HCT116 cells xenografted in athymic nude rat assessed as tumor stasis at 20 mg/kg, iv administered every other day from day 10 post tumor-injection for 3 weeks […]; type: functional, organism-based; set-up: dose 20 mg/kg
Summary of the method: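 HCT-116 flank xenografts in nude rats, groups of 10 at mean 301-306 mm³; iv tail-vein dosing in TPPW at 10 mL/kg on days 1,3,5,8,10,12,15,17,19; tumors followed after dosing stopped, study ending day 42 or day 60.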

HCT-116 [19] = experiment: Antitumor activity against human HCT116 cells xenografted in athymic nude rat assessed as tumor growth inhibition at 10 mg/kg, iv administered every other day from day 10 post tumor-injection for 3 weeks relative to vehicle treated control; type: functional; conditions: read-out: TGI; summary of the method: as §3
Rattus norvegicus [20] = experiment: Toxicity in athymic nude rat bearing human HCT116 cells assessed body weight loss up to 20 mg/kg, iv administered every other day from day 10 post tumor-injection for 3 weeks; type: organism-based, HCT-116; set-up: dose 20 mg/kg, route intravenous; conditions: in vivo, 504 h; summary of the method: as §3
HCT-116 [21] = experiment: Antitumor activity against human HCT116 cells xenografted in athymic nude rat assessed as tumor growth inhibition at 2.5 mg/kg, iv administered QD for 4 days per week followed by 3 days off per week for 3 weeks; type: functional, organism-based; set-up: dose 2.5 mg/kg; summary of the method: as §3
HCT-116 [22] = experiment: Antitumor activity against human HCT116 cells xenografted in athymic nude rat assessed as tumor growth inhibition at 5 mg/kg, iv administered QD for 4 days per week followed by 3 days off per week for 3 weeks; type: functional, organism-based; set-up: dose 5 mg/kg; summary of the method: as §3
HCT-116 [23] = experiment: Antitumor activity against human HCT116 cells xenografted in athymic nude rat assessed as tumor growth inhibition at 10 mg/kg, iv administered QD for 4 days per week followed by 3 days off per week for 3 weeks; type: functional, organism-based; set-up: dose 10 mg/kg; summary of the method: as §3
Rattus norvegicus [24] = experiment: Toxicity in athymic nude rat bearing human HCT116 cells assessed as adverse effects at 2.5 mg/kg, iv administered QD for 4 days per week followed by 3 days off per week for 3 weeks; type: organism-based, HCT-116; set-up: dose 2.5 mg/kg, route intravenous; conditions: in vivo; summary of the method: as §3
Rattus norvegicus [25] = experiment: Toxicity in athymic nude rat bearing human HCT116 cells assessed as adverse effects at 5 to 10 mg/kg, iv administered QD for 4 days per week followed by 3 days off per week for 3 weeks; type: organism-based, HCT-116; set-up: dose 5-10 mg/kg, route intravenous; conditions: in vivo; summary of the method: as §3

T2 sequence (Q96GD4 whole entry): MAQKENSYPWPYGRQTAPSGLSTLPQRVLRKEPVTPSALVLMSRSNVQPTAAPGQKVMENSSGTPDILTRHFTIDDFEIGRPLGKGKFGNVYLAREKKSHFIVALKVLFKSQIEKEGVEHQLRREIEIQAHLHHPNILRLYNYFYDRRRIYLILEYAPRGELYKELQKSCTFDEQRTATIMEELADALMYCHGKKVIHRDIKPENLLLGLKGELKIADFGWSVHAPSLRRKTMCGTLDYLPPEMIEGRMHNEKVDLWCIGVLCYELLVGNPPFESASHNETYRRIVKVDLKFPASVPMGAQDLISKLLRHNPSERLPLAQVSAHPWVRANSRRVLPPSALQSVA

## Cc1cc(Nc2nc(Sc3ccc(NC(=O)CN4CC[C@@H](C(=O)N5CCC(F)(F)C5)C4)cc3)nn3cccc23)n[nH]1
[1]
  fraction unbound: 0.01
Aurora kinase A
  Kd: 5.8 nM
Aurora kinase B [2]
  IC50: 6.1 nM
HCT-116 [3]
  IC50: 1.2 nM
[4]
  clearance: 21.1 mL/min/kg
[5]
  clearance: 19.2 mL/min/kg
[6]
  clearance: 5.23 mL/min/kg
[7]
  Vd: 7 L/kg
[8]
  Vd: 0.7 L/kg
[9]
  Vd: 0.8 L/kg
[10]
  AUC(0-inf): 1.4 µM·h
[11]
  AUC(0-inf): 34.4 µM·h
[12]
  AUC(0-inf): 181 µM·h
[13]
  half-life: 17.5 h
[14]
  half-life: 1.1 h
[15]
  half-life: 3.7 h
Aurora kinase B [16]
  inhibition: Dose-dependent effect
HCT-116 [17]
  TGI: Active
HCT-116 [18]
  Activity: Active
HCT-116 [19]
  inhibition in vivo at 10 mg/kg: 60%
Rattus norvegicus [20]
  Activity: Non-toxic
HCT-116 [21]
  TGI: Active
HCT-116 [22]
  TGI: Active
HCT-116 [23]
  TGI: Active
Rattus norvegicus [24]
  Activity: Non-toxic
Rattus norvegicus [25]
  Activity: Non-toxic
